The text below walks through data of ChEMBL document CHEMBL4028911, “Discovery of a Small-Molecule Bromodomain-Containing Protein 4 (BRD4) Inhibitor That Induces AMP-Activated Protein Kinase-Modulated Autophagy-Associated Cell Death in Breast Cancer” (J Med Chem, 2017).

Series [1] has as its target T1, AMP-activated protein kinase, AMPK (Homo sapiens) (UniProt P54646+O43741+P54619+Q9UGJ0+Q9Y478+Q13131+Q9UGI9). Put plainly: Activation of AMPK (unknown origin) at 1 to 10^6 nM using MBP as substrate after 60 mins in presence of ATP by […] assay. Summed up: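 ADP-Glo luminescent kinase assay; AMPK or ULK1 enzyme, substrate, ATP and compound diluted in 40 mM Tris pH 7.5, 20 mM MgCl2, 0.1 mg/ml BSA, 50 µM DTT. Enzyme (10 ng) mixed with MBP (0.1 µg/µl)/ATP (10 µM) and compound, 60 min at room temperature. ADP-Glo reagent 40 min, then detection reagent 30 min, luminescence read; signal rises with kinase activity.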

Series [2] concerns the target T1, AMP-activated protein kinase, AMPK (Homo sapiens). Kind of series: Inhibition of AMPK (unknown origin) at 1 to 10^6 nM using MBP as substrate after 60 mins in presence of ATP by ADO-Glo assay.
The target in series [3] is T2, Bromodomain-containing protein 4 (Homo sapiens, UniProt O60885). Put plainly: Inhibition of BRD4 in human MCF7 cells assessed as induction of AMPKalpha phosphorylation at thr172 at 1.5 uM measured up to 36 hrs by Western blot analysis. The class given is cell-based. The method, boiled down:
(§1)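 MCF-7 (1.5 μM) or MDA-MB-231 (3 μM) cells treated for indicated times. Adherent and floating cells lysed in RIPA with 1 mM PMSF. Equal protein run on 10-15% SDS-PAGE, blotted to PVDF, blocked in milk or BSA, HRP/ECL detection. β-actin loading control.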

Series [4] has as its system MCF7. Put plainly: Induction of autophagy in GFP-LC3 fused human MCF7 cells assessed as increase in LC3 puncta at 1.5 uM by fluorescence microscopy. Type of series: functional, cell-based. Summed up:
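MCF-7 or MDA-MB-231 cells transfected with eGFP-LC3 plasmid, then treated with 1.5 or 3 µM respectively for 24 h. LC3 puncta viewed by fluorescence microscopy.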

Series [5] addresses Bromodomain-containing protein 2 (Homo sapiens, UniProt P25440). Kind of series: Inhibition of recombinant human N-terminal GST-tagged BRD2 bromodomain-1 (65 to 187 residues) expressed in Escherichia coli expression system after 120 mins by TR-FRET assay. The method, boiled down: (§2)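 TR-FRET bromodomain binding. Recombinant BRD domain, BET ligand and test agent in 20 μl assay buffer with 1% DMSO final. Incubated 120 min at room temperature. Blank lacks BET ligand.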
A general note: In TR-FRET formats the signal depends on donor and acceptor labels being close together.

The test system of series [6] is MCF7. Kind of series: Induction of autophagy in human MCF7 cells assessed as increase in LC3-2 expression at 1.5 uM by Western blot analysis. Type of series: functional, cell-based. As to conditions: TDE = time-dependent effect. The method, boiled down:
(§3)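 MCF-7 (1.5 µM) or MDA-MB-231 (3 µM) cells treated for indicated times. Adherent and floating cells lysed in RIPA with 1 mM PMSF, 4°C for 1 h. Equal protein run on 10-15% SDS-PAGE, transferred to PVDF, blocked with milk or BSA, probed with primary then HRP secondary antibodies, ECL detection; β-actin as loading control.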
In general terms: In western blotting, separated proteins are transferred to a membrane and probed.

Series [7] concerns the target T2, Bromodomain-containing protein 4. Kind of series: Inhibition of BRD4 in human MCF7 cells assessed as induction of AMPKalpha phosphorylation at thr172 at 1.5 uM in presence of ATG5 siRNA by Western blot analysis. Type of series: cell-based. The method, boiled down:
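Cells given 50 nM ATG5 or negative-control siRNA (Lipofectamine RNAiMAX) and used 48 h later, then exposed to 1.5 μM (MCF-7) or 3 μM (MDA-MB-231). p-AMPKα analysed by western blot with β-actin loading control.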

Series [8] relates to MDA-MB-231. Kind of series: Induction of autophagy in human MDA-MB-231 cells assessed as reduction in cell viability at 3 uM administered at 1 hr post […] addition by MTT assay. Type of series: functional, cell-based. The method, boiled down:
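MDA-MB-231 cells seeded at 5×10^4 cells/ml and grown 24 h. 3-MA (1 mM) added 1 h before 3 μM test agent. MTT (5 mg/ml) for 4 h, formazan dissolved in DMSO, absorbance read at 570 nm.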
For orientation: Formazan colour is commonly taken as a measure of viable cells.

The target in series [9] is T2, Bromodomain-containing protein 4. Kind of series: Inhibition of BRD4 in human MCF7 cells assessed as downregulation of AKT phosphorylation at ser473 at 1.5 uM measured up to 36 hrs by Western blot analysis. Type of series: cell-based. Summed up:
as §1

Series [10] relates to MDA-MB-231. Kind of series: Effect on mTOR expression in human MDA-MB-231 cells at 3 uM measured up to 36 hrs by Western blot analysis. Type of series: ADME, cell-based. As to conditions: mda-mb-231, 36 h. Summed up: as §3
Series [11] deals with Bromodomain testis-specific protein (Homo sapiens, UniProt Q58F21). Kind of series: Inhibition of recombinant human N-terminal GST-tagged BRDT bromodomain-1 (22 to 138 residues) expressed in Escherichia coli expression system after 120 mins by TR-FRET assay. The method, boiled down:
as §2

Series [12] concerns MDA-MB-231. Put plainly: Antitumor activity against human MDA-MB-231 cells xenografted in nude BALB/c mouse assessed as tumor growth inhibition at 25 to 100 mg/kg, ig administered once a day for 27 days measured every 3 days relative to control. Type of series: functional. The method, boiled down: (§4)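 Female BALB/c nude mice, 6-8 weeks, 20-22 g, injected subcutaneously with 5×10^6 MCF-7 or MDA-MB-231 cells. At 100 mm³ tumor volume (V = L×W²/2), split into four groups: 25, 50 or 100 mg/kg intragastric once daily for 24 or 27 days, or vehicle. Tumor volume and body weight measured every 3 days; tumors excised and weighed at end. MCF-7 n=7, MDA-MB-231 n=6 per group.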

The test system of series [13] is Mus musculus. Put plainly: In vivo Antiproliferative activity in BALB/c mouse xenografted with human MCF7 cells assessed as reduction in Ki-67 positive cells at 100 mg/kg, ig administered once a day for 24 days by hematoxylin-staining based immunohistochemistry analysis. The class given is functional, organism-based. The method, boiled down:
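Xenograft tumors from vehicle and 100 mg/kg groups were formalin-fixed and sectioned. Antigen retrieval by microwaving in EDTA buffer (pH 8.0) or citrate buffer (pH 6.0). […] Percentage of positive staining quantified.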

For series [14], the system named is Mus musculus. Kind of series: In vivo inhibition of c-Myc expression in BALB/c mouse xenografted with human MCF7 cells at 100 mg/kg, ig administered once a day for 24 days by Western blot analysis. The class given is functional, organism-based. The method, boiled down: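 Tumor tissues excised from MCF-7 or MDA-MB-231 xenograft mice were lysed and analysed by western blot for BRD4, c-Myc, LC3 and cleaved caspase-3.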

Series [15] deals with T2, Bromodomain-containing protein 4. Kind of series: Inhibition of BRD4 interaction with AMPK in human MDA-MB-231 cells at 3 uM by co-immunoprecipitation assay. Type of series: cell-based. Summed up: (§5)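 Cells lysed in RIPA buffer (40 mM Tris-HCl pH 7.5, 150 mM NaCl, 0.5% NP-40, 5% glycerol, 10 mM NaF, protease inhibitors). Lysates incubated overnight at 4 °C with BRD4 or p53 antibody plus protein A/G beads, washed 3 times, resolved on 10% SDS-PAGE and blotted for AMPKα or p53.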

The target is the same in series [16]. Kind of series: Inhibition of BRD4 interaction with p53 in human MCF7 cells at 1.5 uM by co-immunoprecipitation assay. Type of series: cell-based. The method, boiled down:
as §5

The subject of series [17] is MDA-MB-231. Put plainly: Induction of autophagy in human MDA-MB-231 cells assessed as assessed as cytoplasmic vacuolization. The class given is functional, cell-based.
In series [18] the test system is MCF7. Kind of series: Antitumor activity against human MCF7 cells xenografted in nude BALB/c mouse assessed as reduction in tumor weight at 25 to 100 mg/kg, ig administered once a day for 24 days measured every 3 days relative to control. Type of series: functional, organism-based. Summed up:
as §4

As usually defined, the IC50 is the concentration that inhibits the measured activity by half. As a reminder, the TGI is the reduction of tumour growth relative to the control group.

The structures appear in SMILES notation. Activity calls are given as the source filed them. The rule behind the calls is not given here.

Sequence of Bromodomain-containing protein 2 (P25440 whole entry, the tested form may be a part): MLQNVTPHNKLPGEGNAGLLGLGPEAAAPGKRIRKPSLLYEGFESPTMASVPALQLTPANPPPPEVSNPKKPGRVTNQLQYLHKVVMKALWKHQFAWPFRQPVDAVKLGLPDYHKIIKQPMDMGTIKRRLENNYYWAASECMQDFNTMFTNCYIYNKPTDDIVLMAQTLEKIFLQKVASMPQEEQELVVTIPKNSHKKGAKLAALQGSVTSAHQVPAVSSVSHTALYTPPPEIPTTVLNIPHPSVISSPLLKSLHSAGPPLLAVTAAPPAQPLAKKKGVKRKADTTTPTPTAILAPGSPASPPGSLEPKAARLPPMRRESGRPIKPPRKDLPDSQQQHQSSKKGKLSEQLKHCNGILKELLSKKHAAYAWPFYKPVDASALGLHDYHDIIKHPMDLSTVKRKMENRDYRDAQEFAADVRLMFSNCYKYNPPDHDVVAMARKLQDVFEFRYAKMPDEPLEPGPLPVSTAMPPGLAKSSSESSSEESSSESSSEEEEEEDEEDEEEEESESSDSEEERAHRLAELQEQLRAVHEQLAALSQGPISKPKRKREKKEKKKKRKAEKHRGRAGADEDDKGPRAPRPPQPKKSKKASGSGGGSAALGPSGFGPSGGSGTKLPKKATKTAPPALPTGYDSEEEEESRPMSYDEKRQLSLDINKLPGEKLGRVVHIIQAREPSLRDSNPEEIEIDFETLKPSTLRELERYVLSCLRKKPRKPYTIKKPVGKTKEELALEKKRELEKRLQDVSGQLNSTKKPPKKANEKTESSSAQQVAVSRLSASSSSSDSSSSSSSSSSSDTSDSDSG

For the molecule `Cc1cc(-c2nc3sc4c(c3c(=O)[nH]2)CCN(C)C4)cc(C)c1O`, the result in series [1] and in series [8] was inactive. For the same molecule, the inhibition entry in series [2] is “inactive”. Besides, the inhibition entry in series [3], in series [7], in [9], in series [15] and in series [16] was “Active” in each case. In addition, the result in [4], in series [13], in series [14], in series [17] and in series [18] was Active. The IC50 in series [5] is 24.6 µM; in series [11] it was > 100 µM. Further, the Activity entry in [6] was “Tde”; in series [10], “Non-Toxic”. Besides, the inhibition of tumour growth (TGI) in series [12] worked out at 76%.
